Assay results as given in ChEMBL document CHEMBL1157638, “Fluorescent epigenetic small molecule induces expression of the tumor suppressor ras-association domain family 1A and inhibits human prostate xenograft” (J Med Chem, 2010).
Active and inactive are the calls of the source. The rule behind the calls is not given here.

What was measured:
CAKI-1 [1] = assay: Growth inhibition of human Caki1 cells assessed as cell growth at 1 uM relative to untreated control; format: functional; conditions: read-out: Activity
Summary of the method: (§1)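 Run externally at the National Cancer Institute as a 59-cell-line panel screen, with concentrations up to 100 μM. Growth was scored relative to control, where negative growth or total cell kill was possible. Data are in the Supporting Information.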

SF-295 = assay: Growth inhibition of human SF295 cells assessed as cell growth at 10 nM relative to untreated control; format: functional; conditions: read-out: Activity
SW-620 = assay: Growth inhibition of human SW620 cells assessed as cell growth at 10 uM relative to untreated control; format: functional; conditions: read-out: Activity
ACHN = assay: Growth inhibition of human ACHN cells assessed as cell growth at 10 nM relative to untreated control; format: functional; conditions: read-out: Activity
HCC 2998 = assay: Growth inhibition of human HCC2998 cells assessed as cell growth at 100 nM relative to untreated control; format: functional; conditions: read-out: Activity; summary of the method: as §1
SNB-75 = assay: Growth inhibition of human SNB75 cells assessed as cell growth at 1 uM relative to untreated control; format: functional; conditions: read-out: Activity
OVCAR-3 = assay: Growth inhibition of human OVCAR-3 cells assessed as cell growth at 1 nM relative to untreated control; format: functional; conditions: read-out: Activity
Mus musculus = assay: Toxicity in BALB/c mouse up to 550 mg/kg, po; format: organism-based; parameters: dose 550 mg/kg, route oral; conditions: in vivo
IGROV-1 [2] = assay: Growth inhibition of human IGROV1 cells assessed as cell growth at 1 nM relative to untreated control; format: functional; conditions: read-out: Activity
U-251 [3] = assay: Growth inhibition of human U251 cells assessed as cell growth at 1 uM relative to untreated control; format: functional; conditions: read-out: Activity
SNB-19 [4] = assay: Growth inhibition of human SNB19 cells assessed as cell growth at 1 nM relative to untreated control; format: functional; conditions: read-out: Activity
[5] = Growth inhibition of human Hs 578T cells assessed as cell growth at 10 nM relative to untreated control; format: functional; conditions: read-out: Activity
HL-60(TB) = assay: Growth inhibition of human HL-60(TB) cells assessed as cell growth at 1 nM relative to untreated control; format: functional; conditions: read-out: Activity
HCT-15 [6] = assay: Growth inhibition of human HCT15 cells assessed as cell growth at 10 nM relative to untreated control; format: functional; conditions: read-out: Activity; summary of the method: as §1
HOP-92 [7] = assay: Growth inhibition of human HOP92 cells assessed as cell growth at 10 nM relative to untreated control; format: functional; conditions: read-out: Activity; summary of the method: as §1
SK-MEL-2 = assay: Growth inhibition of human SK-MEL-2 cells assessed as cell growth at 100 nM relative to untreated control; format: functional; conditions: read-out: Activity
K562 = assay: Growth inhibition of human K562 cells assessed as cell growth at 1 nM relative to untreated control; format: functional; conditions: read-out: Activity
HOP-92 [8] = assay: Growth inhibition of human HOP92 cells assessed as cell growth at 100 nM relative to untreated control; format: functional; conditions: read-out: Activity; summary of the method: as §1
IGROV-1 [9] = assay: Growth inhibition of human IGROV1 cells; format: functional
KM12 = assay: Growth inhibition of human KM12 cells; format: functional
PC-3 [10] = assay: Growth inhibition of human PC3 cells assessed as cell growth at 1 nM relative to untreated control; format: functional; conditions: read-out: Activity
NCI-H460 = assay: Growth inhibition of human NCI-H460 cells assessed as cell growth at 100 nM relative to untreated control; format: functional; conditions: read-out: Activity
UACC-257 [11] = assay: Growth inhibition of human UACC257 cells assessed as cell growth at 1 nM relative to untreated control; format: functional; conditions: read-out: Activity
SNB-19 [12] = assay: Growth inhibition of human SNB19 cells assessed as cell growth at 1 uM relative to untreated control; format: functional; conditions: read-out: Activity
U-251 [13] = assay: Growth inhibition of human U251 cells assessed as cell growth at 100 nM relative to untreated control; format: functional; conditions: read-out: Activity
SR [14] = assay: Growth inhibition of human SR cells assessed as cell growth at 100 nM relative to untreated control; format: functional; conditions: read-out: Activity
UO-31 [15] = assay: Growth inhibition of human UO31 cells assessed as cell growth at 10 uM relative to untreated control; format: functional; conditions: read-out: Activity
786-0 [16] = assay: Growth inhibition of human 786-0 cells; format: functional
SR [17] = assay: Growth inhibition of human SR cells assessed as cell growth at 10 uM relative to untreated control; format: functional; conditions: read-out: Activity
UACC-257 [18] = assay: Growth inhibition of human UACC257 cells assessed as cell growth at 10 nM relative to untreated control; format: functional; conditions: read-out: Activity
T47D [19] = assay: Growth inhibition of human T47D cells assessed as cell growth at 10 nM relative to untreated control; format: functional; conditions: read-out: Activity
HCT-15 [20] = assay: Growth inhibition of human HCT15 cells; format: functional; summary of the method: as §1
SN12C = assay: Growth inhibition of human SN12C cells; format: functional
UACC-62 = assay: Growth inhibition of human UACC62 cells assessed as cell growth at 100 nM relative to untreated control; format: functional; conditions: read-out: Activity
SF-539 = assay: Growth inhibition of human SF539 cells assessed as cell growth at 100 nM relative to untreated control; format: functional; conditions: read-out: Activity
SK-MEL-5 = assay: Growth inhibition of human SK-MEL-5 cells assessed as cell growth at 10 nM relative to untreated control; format: functional; conditions: read-out: Activity
HT-29 = assay: Growth inhibition of human HT-29 cells assessed as cell growth at 10 uM relative to untreated control; format: functional; conditions: read-out: Activity
NCI-H322M = assay: Growth inhibition of human NCI-H322M cells assessed as cell growth at 100 nM relative to untreated control; format: functional; conditions: read-out: Activity
A549 = assay: Growth inhibition of human A549 cells assessed as cell growth at 1 uM relative to untreated control; format: functional; conditions: read-out: Activity
NCI-H226 = assay: Growth inhibition of human NCI-H226 cells; format: functional
CCRF-CEM = assay: Growth inhibition of human CCRF-CEM cells assessed as cell growth at 1 uM relative to untreated control; format: functional; conditions: read-out: Activity
LOX IMVI = assay: Growth inhibition of human LOXIMVI cells assessed as cell growth at 10 uM relative to untreated control; format: functional; conditions: read-out: Activity
Malme-3M = assay: Growth inhibition of human MALME-3M cells assessed as cell growth at 100 nM relative to untreated control; format: functional; conditions: read-out: Activity
786-0 [21] = assay: Growth inhibition of human 786-0 cells assessed as cell growth at 1 nM relative to untreated control; format: functional; conditions: read-out: Activity
PC-3 [22] = assay: […] in RASSF1A gene expression in human PC3 cells at 5 uM after 3 days hrs by RT-PCR; format: functional, cell-based
UO-31 [23] = assay: Growth inhibition of human UO31 cells assessed as cell growth at 1 nM relative to untreated control; format: functional; conditions: read-out: Activity
T47D [24] = assay: Growth inhibition of human T47D cells assessed as cell growth at 100 nM relative to untreated control; format: functional; conditions: read-out: Activity
[25] = Growth inhibition of human […] cells assessed as cell growth at 100 nM relative to untreated control; format: functional; conditions: read-out: Activity
CAKI-1 [26] = assay: Growth inhibition of human Caki1 cells assessed as cell growth at 1 nM relative to untreated control; format: functional; conditions: read-out: Activity; summary of the method: as §1
[27] = read-out: LC50 (the source's name)

With `COc1ccc2c(c1)[nH]c1c(C)c(OS(=O)(=O)c3cccc4c(N(C)C)cccc34)ccc12` the growth at 1 µM (CAKI-1 [1]) was 69%, the growth at 0.01 µM (SF-295) was 93% and the growth at 10 µM (SW-620) was 9%. It also gave a growth at 0.01 µM (ACHN) of 102%, a growth at 0.1 µM (HCC 2998) of 78% and a growth at 1 µM (SNB-75) of 24%. For the same compound, the growth at 0.001 µM (OVCAR-3) was 100%, the Activity (Mus musculus) was “Non-toxic” and the growth at 0.001 µM (IGROV-1 [2]) was 111%. For the same compound, the growth at 1 µM (U-251 [3]) was 25%, the growth at 0.001 µM (SNB-19 [4]) was 97% and the growth at 0.01 µM [5] was 103%. For the same compound, the growth at 0.001 µM (HL-60(TB)) was 88%, the growth at 0.01 µM (HCT-15 [6]) was 92% and the growth at 0.01 µM (HOP-92 [7]) was 96%. The growth at 0.1 µM (SK-MEL-2) was 115%, the growth at 0.001 µM (K562) was 103% and the growth at 0.1 µM (HOP-92 [8]) was 91%. The GI50 (IGROV-1 [9]) was 27.6 µM, the TGI (IGROV-1 [9]) was > 100 µM and the CC50 (IGROV-1 [9]; [27]) was > 100 µM. For the same compound, the GI50 (KM12) was 41.5 µM, the TGI (KM12) was > 100 µM and the CC50 (KM12; [27]) was > 100 µM. It also gave a growth at 0.001 µM (PC-3 [10]) of 101%, a growth at 0.1 µM (NCI-H460) of 98% and a growth at 0.001 µM (UACC-257 [11]) of 100%. It also gave a growth at 1 µM (SNB-19 [12]) of 45%, a growth at 0.1 µM (U-251 [13]) of 92% and a growth at 0.1 µM (SR [14]) of 95%. The growth at 10 µM (UO-31 [15]) was 24%, the GI50 (786-0 [16]) was 5.42 µM and the TGI (786-0 [16]) was > 100 µM. For the same compound, the CC50 (786-0 [16]; [27]) was > 100 µM, the growth at 10 µM (SR [17]) was 7% and the growth at 0.01 µM (UACC-257 [18]) was 109%. For the same compound, the growth at 0.01 µM (T47D [19]) was 53%, the GI50 (HCT-15 [20]) was 4.35 µM and the TGI (HCT-15 [20]) was > 100 µM. For the same compound, the CC50 (HCT-15 [20]; [27]) was > 100 µM, the GI50 (SN12C) was 11.3 µM and the TGI (SN12C) was > 100 µM. The CC50 (SN12C; [27]) was > 100 µM, the growth at 0.1 µM (UACC-62) was 75% and the growth at 0.1 µM (SF-539) was 87%. It also gave a growth at 0.01 µM (SK-MEL-5) of 86%, a growth at 10 µM (HT-29) of 8% and a growth at 0.1 µM (NCI-H322M) of 94%. The growth at 1 µM (A549) was 31%, the GI50 (NCI-H226) was 11.3 µM and the TGI (NCI-H226) was > 100 µM. For the same compound, the CC50 (NCI-H226; [27]) was > 100 µM, the growth at 1 µM (CCRF-CEM) was 1% and the growth at 10 µM (LOX IMVI) was 14%. The growth at 0.1 µM (Malme-3M) was 85%, the growth at 0.001 µM (786-0 [21]) was 101% and the Activity (PC-3 [22]) was “Active”. It also gave a growth at 0.001 µM (UO-31 [23]) of 94%, a growth at 0.1 µM (T47D [24]) of 82% and a growth at 0.1 µM [25] of 90%. It also gave a growth at 0.001 µM (CAKI-1 [26]) of 98%.
